{"source": "ChEMBL document CHEMBL4177761", "about": "“Highlights of the Structure-Activity Relationships of Benzimidazole Linked Pyrrolidines Leading to the Discovery of the Hepatitis C Virus NS5A Inhibitor Pibrentasvir (ABT-530)” (J Med Chem, 2018)", "key": {"[1]": {"system": "T1, Nonstructural protein 5A (Hepatitis C virus), Q5L478 [Y93C]", "T1 sequence (whole entry)": "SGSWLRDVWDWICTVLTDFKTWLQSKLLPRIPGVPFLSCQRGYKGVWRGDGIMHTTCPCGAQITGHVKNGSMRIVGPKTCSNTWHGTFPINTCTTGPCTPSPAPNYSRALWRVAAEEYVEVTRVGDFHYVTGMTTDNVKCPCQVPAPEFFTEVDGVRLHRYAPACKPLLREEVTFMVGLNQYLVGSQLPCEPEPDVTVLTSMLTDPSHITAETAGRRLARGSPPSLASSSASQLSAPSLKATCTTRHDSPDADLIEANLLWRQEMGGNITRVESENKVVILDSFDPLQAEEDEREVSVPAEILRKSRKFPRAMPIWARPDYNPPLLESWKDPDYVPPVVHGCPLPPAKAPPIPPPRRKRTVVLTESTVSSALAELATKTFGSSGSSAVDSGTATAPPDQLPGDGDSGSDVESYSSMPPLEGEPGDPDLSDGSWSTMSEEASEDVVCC", "assay": "Inhibition of NS5A Y93C mutant in HuH7 cell infected HCV genotype 1a H77 assessed as decrease in viral replication after 4 days by luciferase reporter gene assay relative to wild type protein", "details": "Hepatitis C virus (isolate H77)", "procedure,_shortened": "(§1)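 Stable subgenomic luciferase replicons in Huh-7 cells: genotype 1a-H77 carrying NS5A substitutions M28T, Q30E, Q30R, Y93C, Y93H or Y93N, tested alongside the wild-type replicon. Cells are incubated 4 days with compound in DMEM with 5% FBS. Luciferase read-out, EC50 by 4-parameter logistic fit, and fold change versus wild type.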"}, "[2]": {"system": "T2, Nonstructural protein 5A (Hepatitis C virus), Q5L478 [Y93N]", "T2 sequence (whole entry)": "T1 sequence (whole entry) with C93N", "assay": "Inhibition of NS5A Y93N mutant in HuH7 cell infected HCV genotype 1a H77 assessed as decrease in viral replication after 4 days by luciferase reporter gene assay relative to wild type protein", "details": "Hepatitis C virus (isolate H77)", "procedure,_shortened": "as §1"}, "[3]": {"assay": "Half life in mouse at 3 mg/kg, iv by LC-MS method", "format": "ADME, organism-based", "details": "in vivo", "procedure,_shortened": "(§2)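 Single dose, 3 mg/kg, in mouse or rat. IV vehicle: DMSO:Tween 80:PEG-400:D5W 2:5:20:73 (v/v). PO vehicle: Phosol 53 MCT:PEG-400:Poloxamer 124:Cremophor RH40 40:20:20:20 (w/w). Acetonitrile protein precipitation, then LC-MS/MS in negative-ion MRM against an internal standard; LOQ ~20 ng/mL.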"}, "[4]": {"assay": "Cmax in mouse at 3 mg/kg, po by LC-MS method", "format": "ADME, organism-based", "design": "dose 3 mg/kg, route oral", "details": "in vivo", "procedure,_shortened": "as §2"}, "[5]": {"system": "T2, Nonstructural protein 5A (Hepatitis C virus), Q5L478 [Y93N]", "assay": "Inhibition of NS5A Y93N mutant in HuH7 cell infected HCV genotype 1b Con1 assessed as decrease in viral replication after 4 days by luciferase reporter gene assay relative to wild type protein", "details": "Hepatitis C virus (isolate Con1)", "procedure,_shortened": "as §1, with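 “1b-Con1” for “1a-H77”, “NS5A” for “NS5A substitutions M28T, Q30E, Q30R, Y93C,”, “from a” for “by”, “expressed as” for “and”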"}, "[6]": {"assay": "AUClast in mouse at 3 mg/kg, iv by LC-MS method", "format": "ADME, organism-based", "design": "dose 3 mg/kg, route intravenous, time 0 - last", "details": "in vivo", "procedure,_shortened": "as §2"}, "[7]": {"assay": "Plasma clearance in rat at 3 mg/kg, iv by LC-MS method", "format": "ADME, organism-based", "procedure,_shortened": "as §2"}, "[8]": {"assay": "AUClast in dog at 1 mg/kg, iv by LC-MS method", "format": "ADME, organism-based, Canis lupus familiaris", "design": "dose 1 mg/kg, route intravenous, time 0 - last", "details": "in vivo", "procedure,_shortened": "(§3)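 Single dose in dog or monkey, 1 mg/kg IV or 2.5 mg/kg PO. Plasma drug measured by LC-MS after acetonitrile protein precipitation with an internal standard. Quantified by linear regression of parent/internal-standard peak-area ratio against spiked standards.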"}, "[9]": {"assay": "Plasma clearance in dog at 1 mg/kg, iv by LC-MS method", "format": "ADME, organism-based, Canis lupus familiaris", "procedure,_shortened": "as §3"}, "[10]": {"assay": "Apparent volume of distribution in monkey at 1 mg/kg, iv by LC-MS method", "format": "ADME, organism-based, Macaca mulatta", "details": "rhesus monkey, in vivo, read-out: Vc", "procedure,_shortened": "as §3"}, "[11]": {"assay": "Tmax in rat at 3 mg/kg, po by LC-MS method", "format": "ADME, organism-based", "details": "in vivo", "procedure,_shortened": "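Single 3 mg/kg oral dose in rat, formulated in 40:20:20:20 (w/w) Phosol 53 MCT:PEG-400:Poloxamer 124:Cremophor RH40. Heparinized plasma drawn at 0.25, 0.5, 1, 2, 4, 6, 9, 12 and 24 h. Acetonitrile protein precipitation, then LC-MS in negative-ion MRM mode. Levels read from peak-area ratio to internal standard against spiked standards by linear regression; LOQ ~20 ng/mL.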"}, "[12]": {"assay": "Cmax in rat at 3 mg/kg, po by LC-MS method", "format": "ADME, organism-based", "design": "dose 3 mg/kg, route oral", "details": "in vivo", "procedure,_shortened": "as §2"}, "[13]": {"assay": "Drug level in rat at 3 mg/kg, po at 24 hrs by LC-MS method", "format": "ADME, organism-based", "details": "in vivo, read-out: Drug uptake", "procedure,_shortened": "as §2"}, "[14]": {"assay": "Oral bioavailability in rat at 3 mg/kg by LC-MS method", "format": "ADME, organism-based", "details": "in vivo", "procedure,_shortened": "as §2"}, "[15]": {"assay": "Half life in dog at 2.5 mg/kg, po by LC-MS method", "format": "ADME, organism-based, Canis lupus familiaris", "details": "in vivo", "procedure,_shortened": "as §3"}, "[16]": {"assay": "AUClast in dog at 2.5 mg/kg, po by LC-MS method", "format": "ADME, organism-based, Canis lupus familiaris", "design": "dose 2.5 mg/kg, route oral, time 0 - last", "details": "in vivo", "procedure,_shortened": "as §3"}, "[17]": {"assay": "Cmax in monkey at 2.5 mg/kg, po by LC-MS method", "format": "ADME, organism-based, Macaca mulatta", "design": "dose 2.5 mg/kg, route oral", "details": "rhesus monkey, in vivo", "procedure,_shortened": "as §3"}, "[18]": {"assay": "Drug level in monkey at 2.5 mg/kg, po at 24 hrs by LC-MS method", "format": "ADME, organism-based, Macaca mulatta", "details": "rhesus monkey, in vivo, read-out: Drug uptake", "procedure,_shortened": "as §3"}}, "note": "Changes are numbered by the printed parent chain.", "data": [{"smiles": "COC(=O)N[C@H](C(=O)N1CCC[C@H]1c1nc2cc([C@H]3CC[C@H](c4cc5nc([C@@H]6CCCN6C(=O)[C@@H](NC(=O)OC)[C@@H](C)OC)[nH]c5cc4F)N3c3cc(F)c(N4CCC(c5ccc(F)cc5)CC4)c(F)c3)c(F)cc2[nH]1)[C@@H](C)OC", "note": "[PIBRENTASVIR]", "values": [{"measurement": "fold change (FC)", "setting": "[1]", "result": 1.7}, {"measurement": "fold change (FC)", "setting": "[2]", "result": 6.7}, {"measurement": "half-life", "setting": "[3]", "result": 2, "unit": "h"}, {"measurement": "Cmax", "setting": "[4]", "result": 1140, "unit": "nM"}, {"measurement": "fold change (FC)", "setting": "[5]", "result": 0.6}, {"measurement": "AUC(0-t)", "setting": "[6]", "result": 252000, "unit": "ng·h/mL"}, {"measurement": "clearance", "setting": "[7]", "result": 1.17, "unit": "mL/min/kg"}, {"measurement": "AUC(0-t)", "setting": "[8]", "result": 10600, "unit": "ng·h/mL"}, {"measurement": "clearance", "setting": "[9]", "result": 1.62, "unit": "mL/min/kg"}, {"measurement": "Vd", "setting": "[10]", "result": 0.07, "unit": "L/kg"}, {"measurement": "Tmax", "setting": "[11]", "result": 5.3, "unit": "h"}, {"measurement": "Cmax", "setting": "[12]", "result": 250, "unit": "nM"}, {"measurement": "concentration at 24 h", "setting": "[13]", "result": 41, "unit": "nM"}, {"measurement": "bioavailability", "setting": "[14]", "result": 9.9, "unit": "%"}, {"measurement": "half-life", "setting": "[15]", "result": 8.3, "unit": "h"}, {"measurement": "AUC(0-t)", "setting": "[16]", "result": 5990, "unit": "ng·h/mL"}, {"measurement": "Cmax", "setting": "[17]", "result": 260, "unit": "nM"}, {"measurement": "concentration at 24 h", "setting": "[18]", "result": 17, "unit": "nM"}]}]}
